High-throughput results (PubChem)
SIAE inh – human SIAE inhibition, primary screen; SIAE FP-Rh probe binding, fluorescence polarization; inhibition, % at 9.66 µM; 0.69% of 370,000 active; AID 1053197;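 active means inhibition above a cutoff: mean of compounds within the control limits plus 3 SD of those, cut at about 17% in these data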;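 further: 0% = plate median of compound wells and 100% = probe without SIAE protein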
PAD4 inh – blocks human protein arginine deiminase 4. Q9UM07. recombinant PAD4, RCA probe fluorescence polarization. inhibition, % at 6.36 µM. 0.41% of 330,000 active. AID 485272;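 active means percent inhibition above a cutoff equal to the mean of all tested compounds plus 3 SD, cut at about 15% in these data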;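 further: 0% = PAD4 with RCA probe and DMSO and 100% = probe without PAD4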
GSTO1 inh – GSTO1 inhibition, counter-screen for RBBP9 inhibitors. 1.1% of 300,000 active. AID 1974. inhibition, % at 5.96 µM. P78417. recombinant GSTO1, activity-based probe fluorescence polarization;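 active means inhibition above the campaign mean inhibition plus 3 SD, cut at about 35% in these data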;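 further: 0% = GSTO1-1 with DMSO and 100% = wells lacking GSTO1-1 enzyme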
Target sequence (P78417 whole entry, looked up): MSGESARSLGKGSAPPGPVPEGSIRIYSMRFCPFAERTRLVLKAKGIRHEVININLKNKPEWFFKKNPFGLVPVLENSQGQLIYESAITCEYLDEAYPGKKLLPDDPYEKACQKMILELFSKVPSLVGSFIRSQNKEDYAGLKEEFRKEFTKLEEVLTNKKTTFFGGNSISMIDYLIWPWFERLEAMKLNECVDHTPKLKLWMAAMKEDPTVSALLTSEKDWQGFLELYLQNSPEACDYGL
RBBP9 inh – human RBBP9 hydrolase inhibition; recombinant RBBP9, FP-Rh probe fluorescence polarization; inhibition, % at 7.94 µM; 0.2% of 220,000 active; AID 1515;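 active means inhibition above the campaign mean of all tested compounds plus 3 SD, cut at about 14% in these data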;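 further: plate controls were DMSO wells with RBBP9 for no effect and wells lacking RBBP9 protein for full effect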
Target sequence (O75884 whole entry, looked up): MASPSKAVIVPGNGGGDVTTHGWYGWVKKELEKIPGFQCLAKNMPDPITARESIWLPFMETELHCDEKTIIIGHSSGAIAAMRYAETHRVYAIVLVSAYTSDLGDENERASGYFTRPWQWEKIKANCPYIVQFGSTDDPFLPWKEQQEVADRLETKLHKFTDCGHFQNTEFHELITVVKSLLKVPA
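Measured by: FP readout at 525/598 nm; material: recombinant human RBBP9; also added: Serine-hydrolase probe FP-Rh, 375 nM pre-mixing; medium: Tris buffer pH 8.0, NaCl, Pluronic; replication: one well per compound; doses: one concentration, 7.94 µM nominal, 0.794% DMSO; timing: preincubation 30 min plus labeling 45 min at 25 °C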
PRMT1 inh – PRMT1 (human) inhibition, primary screen; recombinant PRMT1, activity-based probe fluorescence polarization; inhibition, % at 2.79 µM; 1.3% of 370,000 active;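 active means inhibition above about 21% made by adding two undisclosed values, limit read from the data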
PRMT1 confirm – PRMT1 (human) inhibition, FP confirmation; recombinant His-PRMT1, activity-based probe fluorescence polarization; shares compounds with PRMT1 inh; 42% of 3,300 active; inhibition, % at 2.79 µM;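 active means mean inhibition across replicates above the hit cutoff derived for the earlier primary screen, cut at about 22% in these data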
Active calls of the source: *. Shown are actives, neighbours in structure and some others; about 2.7% of the full set was active somewhere.

How did CC(C)N=C1SC(CC(=O)Nc2ccccc2)C(=O)N1C(C)C (stereo not drawn) do in these assays?
SIAE inh: 0; PAD4 inh: 0; GSTO1 inh: 6; RBBP9 inh: -8; PRMT1 inh: 61*; PRMT1 confirm: 1

How did O=C(c1ccc(-c2ccc([N+](=O)[O-])cc2)o1)N1CCCCCCC1 do in these assays?
SIAE inh: 12; PAD4 inh: -5; PRMT1 inh: 31*; PRMT1 confirm: -1

How did CCN(C(=O)c1cccc2c1-c1ccccc1C2=O)c1ccccc1 do in these assays?
SIAE inh: 6; PRMT1 inh: 2

Results for Cc1ccc(N2C(=O)C3C4C=CC(CNC(=S)N5CCN(c6ccccc6)CC5)(O4)C3C2=O)cc1 (stereo not drawn) ?
SIAE inh: 2; PAD4 inh: 1; GSTO1 inh: 2; RBBP9 inh: 11; PRMT1 inh: 43*; PRMT1 confirm: 44*

How did COc1ccccc1CNC(=O)c1cc2c(C)nn(Cc3ccc(F)cc3)c2s1 do in these assays?
SIAE inh: -11; PAD4 inh: -4; GSTO1 inh: -21; RBBP9 inh: -10; PRMT1 inh: -1

What do the screens show for `CCc1c(C)sc(NC(=S)Nc2cccnc2)c1C(=O)OC`?
SIAE inh: 7; PAD4 inh: -2; GSTO1 inh: 5; RBBP9 inh: -5; PRMT1 inh: 4

What do the screens show for `S=C(N/N=C/c1ccco1)NC1CC2CCC1C2` (stereo not drawn)?
SIAE inh: 10; PAD4 inh: -1; GSTO1 inh: -6; PRMT1 inh: 27*; PRMT1 confirm: 3

What do the screens show for `C/C(Cc1ccccc1)=N\NC(=O)CNC(=O)c1ccc(Cl)cc1Cl`?
SIAE inh: 3; PAD4 inh: 4; GSTO1 inh: 2; RBBP9 inh: -14; PRMT1 inh: -4

How did O=C(CSC1=NCCN1)Nc1cccc([N+](=O)[O-])c1 do in these assays?
SIAE inh: 3; PAD4 inh: 6; GSTO1 inh: 16; RBBP9 inh: 0; PRMT1 inh: 34*; PRMT1 confirm: 16

What do the screens show for `CC1CC2=C(NC(=S)NC2c2ccccc2F)/C(=C/c2ccccc2F)C1` (stereo not drawn)?
SIAE inh: 9; PAD4 inh: -11; GSTO1 inh: -19; RBBP9 inh: -13; PRMT1 inh: 49*; PRMT1 confirm: 10

What do the screens show for `CCCOc1ccc(N2C(=O)CC(SCC(N)C(=O)OCC)C2=O)cc1` (stereo not drawn)?
SIAE inh: -3; PAD4 inh: -1; GSTO1 inh: 7; PRMT1 inh: 27*; PRMT1 confirm: 23*

What do the screens show for `COc1ccc(CC(=O)Nc2cc(C)ccn2)cc1OC`?
SIAE inh: -2; PAD4 inh: 2; GSTO1 inh: 2; PRMT1 inh: -3

Results for O=c1cc(-c2ccc(O)cc2)oc2c(O)c(O)c(O)c(O)c12 ?
SIAE inh: 13; PAD4 inh: -5; GSTO1 inh: 27; RBBP9 inh: -7; PRMT1 inh: 52*; PRMT1 confirm: 16

Results for COc1ccc(NS(=O)(=O)c2ccc(F)c(Cl)c2)cn1 ?
SIAE inh: -1; PAD4 inh: -6; GSTO1 inh: -8; PRMT1 inh: 37*; PRMT1 confirm: 8

What do the screens show for `CC[n+]1c(/C=C/Nc2ccccc2)sc2ccccc21`?
SIAE inh: -20; PAD4 inh: -48; GSTO1 inh: -17; RBBP9 inh: -17; PRMT1 inh: 18

Results for Nc1ncc(-c2ccccc2)c(-c2ccc(OCc3ccccc3)cc2O)n1 ?
SIAE inh: -10; PAD4 inh: 0; GSTO1 inh: -9; RBBP9 inh: 2; PRMT1 inh: -2

Results for CC(=O)Nc1ccc(NC2(C)C(=O)c3ccccc3C2=O)cc1 ?
SIAE inh: 12; PAD4 inh: -2; GSTO1 inh: 7; RBBP9 inh: -6; PRMT1 inh: 2

Results for Cc1nn(C)c(C)c1/C=C/C(=O)O ?
SIAE inh: -4; PAD4 inh: 3; GSTO1 inh: -7; RBBP9 inh: -1; PRMT1 inh: -2
